Measurements reported in ChEMBL document CHEMBL1156597, “Structure-activity relationship of kahalalide F synthetic analogues” (J Med Chem, 2008).

Columns and labels:
HeLa = test: Cytotoxicity against human HeLa cells after 48 hrs by SRB assay; assay type: functional; conditions: for CC50: read-out: LC50 (the source's name)
How it was run: (§1)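 Cells grown in RPMI 1640 with 10% FBS and penicillin/streptomycin at 37 °C and 5% CO₂, trypsinized, then seeded at 5 × 10³/well. After 18 h drug-free attachment, samples in DMSO/EtOH/PBS (0.5:0.5:99) were added for 48 h continuous exposure. Cells were fixed with cold TCA (1 h, 4 °C) and stained with SRB (10 min). Tris-solubilized stain read at 490 nm. Triplicate wells, mean ± SD; GI₅₀ derived.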

PANC-1 = test: Cytotoxicity against human PANC1 cells after 48 hrs by SRB assay; assay type: functional; conditions: PANC-1, 48 h; for CC50: read-out: LC50 (the source's name); how it was run: as §1
[1] = Cytotoxicity against human IGROV-ET cells after 48 hrs by SRB assay; assay type: functional; conditions: for CC50: read-out: LC50 (the source's name); how it was run: as §1
SK-MEL-28 = test: Cytotoxicity against human SK-MEL-28 cells after 48 hrs by SRB assay; assay type: functional, cell-based; conditions: Homo sapiens, SK-MEL-28, 48 h; for CC50: read-out: LC50 (the source's name); how it was run: as §1
[2] = Cytotoxicity against human IGROV cells after 48 hrs by SRB assay; assay type: functional; conditions: for CC50: read-out: LC50 (the source's name); how it was run: as §1
[3] = Cytotoxicity against human HeLa-APL cells after 48 hrs by SRB assay; assay type: functional; how it was run: as §1
LoVo = test: Cytotoxicity against human LoVo cells after 48 hrs by SRB assay; assay type: functional; conditions: for CC50: read-out: LC50 (the source's name)
A549 = test: Cytotoxicity against human A549 cells after 48 hrs by SRB assay; assay type: functional, cell-based; conditions: Homo sapiens, A549, 48 h; how it was run: as §1
K562 = test: Cytotoxicity against human K562 cells after 48 hrs by SRB assay; assay type: functional; conditions: K562, 48 h; for CC50: read-out: LC50 (the source's name); how it was run: as §1
HT-29 = test: Cytotoxicity against human HT29 cells after 48 hrs by SRB assay; assay type: functional, cell-based; conditions: Homo sapiens, HT-29, 48 h; for CC50: read-out: LC50 (the source's name); how it was run: as §1
SK-BR-3 = test: Cytotoxicity against human SKBR3 cells after 48 hrs by SRB assay; assay type: functional; conditions: SK-BR-3, 48 h; for CC50: read-out: LC50 (the source's name); for GI50: read-out: GI50; how it was run: as §1
DU-145 = test: Cytotoxicity against human DU145 cells after 48 hrs by SRB assay; assay type: functional, cell-based; conditions: Homo sapiens, DU-145, 48 h; for CC50: read-out: LC50 (the source's name); for GI50: read-out: GI50; how it was run: as §1
LNCaP = test: Cytotoxicity against human LNcaP cells after 48 hrs by SRB assay; assay type: functional; conditions: for CC50: read-out: LC50 (the source's name); how it was run: as §1

Compound | CC50 (HeLa) [nM] | CC50 (PANC-1) [nM] | CC50 [1] [nM] | CC50 (SK-MEL-28) [nM] | CC50 [2] [nM] | LC50 (concentration giving 50% net cell kill) [3] [nM] | CC50 (LoVo) [µM] | LC50 (A549) [nM] | CC50 (K562) [nM] | CC50 (HT-29) [nM] | CC50 (SK-BR-3) [nM] | CC50 (DU-145) [nM] | GI50 (LNCaP) [nM] | TGI (LNCaP) [µM] | CC50 (LNCaP) [nM] | GI50 (SK-MEL-28; read-out: GI50) [nM] | GI50 (A549; read-out: GI50) [nM] | GI50 [3] [µM] | TGI [3] [µM] | GI50 (LoVo) [nM] | further results
C/C=C1\NC(=O)[C@H](Cc2ccccc2)NC(=O)[C@@H](C(C)C)NC(=O)[C@@H]([C@H](C)CC)NC(=O)[C@H](NC(=O)[C@H](NC(=O)[C@H](CCCN)NC(=O)[C@H]2CCCN2C(=O)[C@H](NC(=O)[C@H](CCC(N)=O)NC(=O)[C@@H](NC(=O)[C@H](NC(=O)CCCC(C)C)C(C)C)[C@@H](C)O)C(C)C)[C@H](C)CC)[C@H](C)OC(=O)[C@H](C(C)C)NC1=O | 1020 | 2480 | 689 | 1410 | 619 | 1300 | 4.69 | 1870 | 2390 | 869 | 2720 | 1620 | 3120 | 3.17 | 1510 |  |  |  |  |  | 
C/C=C1\NC(=O)[C@H](Cc2ccccc2)NC(=O)[C@@H](C(C)C)NC(=O)[C@@H]([C@H](C)CC)NC(=O)[C@H](NC(=O)[C@H](NC(=O)[C@H](CCCN)NC(=O)[C@H]2CCCN2C(=O)[C@H](NC(=O)[C@@H](NC(=O)[C@@H](NC(=O)[C@H](NC(=O)CCCNC(=N)N)C(C)C)[C@@H](C)O)C(C)C)C(C)C)[C@H](C)CC)[C@H](C)OC(=O)[C@H](C(C)C)NC1=O | 1030 | 2510 | 695 | 1430 | 624 | 1310 | 4.74 | 1890 | 2410 | 877 | 2750 | 1630 | 3930 | 3.2 | 1520 |  |  |  |  |  | 
C/C=C1\NC(=O)[C@H](Cc2ccccc2)NC(=O)[C@@H](C(C)C)NC(=O)[C@@H]([C@H](C)CC)NC(=O)[C@H](NC(=O)[C@H](NC(=O)[C@H](CCCN)NC(=O)[C@H]2CCCN2C(=O)[C@H](NC(=O)[C@@H](NC(=O)[C@@H](NC(=O)[C@H](NC(=O)CCCCCCCCCCCCCCCCCCC)C(C)C)[C@@H](C)O)C(C)C)C(C)C)[C@H](C)CC)[C@H](C)OC(=O)[C@H](C(C)C)NC1=O | 477 | 423 | 1210 | 432 | 1230 | 2030 | 0.96 | 383 | 910 | 877 | 865 | 2030 |  |  | 296 | 1890 | 1880 |  |  |  | GI50 (SK-MEL-28): 905 nM; GI50 (A549): 850 nM
C/C=C1\NC(=O)[C@H](Cc2ccccc2)NC(=O)[C@@H](C(C)C)NC(=O)[C@@H]([C@H](C)CC)NC(=O)[C@H](NC(=O)[C@H](NC(=O)[C@H](CCCN)NC(=O)[C@H]2CCCN2C(=O)[C@H](NC(=O)[C@H](NC(=O)[C@@H](NC(=O)[C@H](NC(=O)CCCC(C)C)C(C)C)[C@@H](C)O)C(C)C)C(C)C)[C@H](C)CC)[C@H](C)OC(=O)[C@H](C(C)C)NC1=O | 1040 | 2530 | 702 | 1440 | 631 | 1320 | 3.11 | 1910 | 2430 | 886 | 2310 | 1650 | 2440 | 3.23 | 1540 |  | 5090 | 3.4 | 3.04 | 3310 | GI50 (PANC-1): 4.43 µM; TGI (PANC-1): 4.92 µM; TGI (LoVo): 3210 nM; TGI (A549): 4.23 µM; GI50 (K562): 4.29 µM; TGI (K562): 4.83 µM; GI50 (HT-29): 4.84 µM; TGI (HT-29): 3.93 µM; TGI (SK-BR-3): 3230 nM; GI50 (SK-BR-3): 3.69 µM; TGI (DU-145): 3.8 µM; GI50 (DU-145): 3.13 µM
C/C=C1\NC(=O)[C@H](Cc2ccccc2)NC(=O)[C@@H](C(C)C)NC(=O)[C@@H]([C@H](C)CC)NC(=O)[C@H](NC(=O)[C@H](NC(=O)[C@H](CCCN)NC(=O)[C@H]2CCCN2C(=O)[C@H](NC(=O)[C@H](C)NC(=O)[C@@H](NC(=O)[C@H](NC(=O)CCCC(C)C)C(C)C)[C@@H](C)O)C(C)C)[C@H](C)CC)[C@H](C)OC(=O)[C@H](C(C)C)NC1=O | 1060 | 2580 | 599 | 1470 | 533 | 1350 | 2.99 | 1940 | 2480 | 665 | 2170 | 1680 | 2800 | 3.3 | 1570 | 3450 | 3730 | 3.27 | 3.1 | 2680 | GI50 (HeLa): 3100 nM; TGI (HeLa): 2830 nM; GI50 [1]: 863 nM; GI50 ([1]; read-out: GI50): 1250 nM; TGI (SK-MEL-28): 3070 nM; GI50 [2]: 934 nM; GI50 ([2]; read-out: GI50): 2000 nM; TGI (LoVo): 2830 nM; TGI (A549): 4.31 µM; GI50 (K562): 4.32 µM; TGI (K562): 4.93 µM; TGI (SK-BR-3): 2960 nM; GI50 (SK-BR-3): 3.25 µM; TGI (DU-145): 3.87 µM; GI50 (DU-145): 3.9 µM
C/C=C1\NC(=O)[C@H](Cc2ccccc2)NC(=O)[C@@H](C(C)C)NC(=O)[C@@H]([C@H](C)CC)NC(=O)[C@H](NC(=O)[C@H](NC(=O)[C@H](CCCN)NC(=O)[C@H]2CCCN2C(=O)[C@H](NC(=O)[C@@H](NC(=O)[C@@H](NC(=O)[C@@H](Cc2ccccc2)NC(=O)CCCC(C)C)[C@@H](C)O)C(C)C)C(C)C)[C@H](C)CC)[C@H](C)OC(=O)[C@H](C(C)C)NC1=O | 1010 | 2450 | 680 | 1400 | 449 | 1280 | 2.8 | 1840 | 2360 | 5590 | 1670 | 1600 | 2280 | 3.13 | 1490 | 2640 | 2650 | 0.179 | 1.7 | 2620 | GI50 (HeLa): 2210 nM; TGI (HeLa): 2690 nM; GI50 (PANC-1): 5.44 µM; TGI (PANC-1): 4.76 µM; TGI [1]: 1730 nM; GI50 ([1]; read-out: GI50): 2240 nM; TGI (SK-MEL-28): 2920 nM; GI50 [2]: 862 nM; GI50 ([2]; read-out: GI50): 2010 nM; TGI (LoVo): 2710 nM; TGI (A549): 2.75 µM; GI50 (K562): 3.4 µM; TGI (K562): 4.68 µM; TGI (SK-BR-3): 2190 nM; GI50 (SK-BR-3): 2.34 µM; TGI (DU-145): 3.68 µM; GI50 (DU-145): 3.9 µM
